Laboratory results: ChEMBL document CHEMBL1134566, “Human thioredoxin reductase is efficiently inhibited by (2,2':6',2' '-terpyridine)platinum(II) complexes. Possible implications for a novel antitumor strategy” (J Med Chem, 2001)

What was measured:
[1] = target: T1, Thioredoxin reductase (Homo sapiens, UniProt Q16881+Q9NNW7+Q86VQ6); assay: Inhibitory concentration at 50% inhibition; format: protein assay
Summary of the method: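 Tight-binding hTrxR inhibition. Human placental TrxR (~2 nM) in 100 mM potassium phosphate, 2 mM EDTA, pH 7.4, reduced with 200 μM NADPH, then preincubated with varying inhibitor for 5 min at 25 °C (footnote says 2 min). Activity started with 3 mM DTNB and read as A412 increase. IC50 taken from dose-response curves.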

[2] = target: T1, Thioredoxin reductase; assay: Inhibitory concentration used to inhibit the enzyme competitively with the substrate; format: protein assay
Summary of the method: (§1)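 Reversible competitive component. About 2 nM placental hTrxR with DTNB 50 μM–1 mM and a single inhibitor concentration (10 nM–1 μM) in phosphate/EDTA buffer, pH 7.4. Started with 200 μM NADPH at 25 °C, TNB formation read at 412 nm. Km' compared with Km without inhibitor; Ki = Km[I]/(Km' − Km).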

[3] = target: Glutathione reductase, mitochondrial (Homo sapiens) (UniProt P00390); assay: Percent inhibition of the glutathione reductase after 2 min incubation at 10 uM inhibitory concentration
Summary of the method: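 Human glutathione reductase in 47 mM potassium phosphate, 1 mM EDTA, 200 mM KCl, pH 6.9, 100 μM NADPH. Enzyme preincubated 2 min with 10 μM compound in the assay mixture, then started with 1 mM GSSG at 25 °C. NADPH consumption followed as A340 decrease; percent inhibition versus uninhibited enzyme.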

[4] = target: T1, Thioredoxin reductase; assay: Michaelis-Menten constant (Km') for DTNB (5,5'-dithiobis(2-nitrobenzoate) in the presence of the compound; format: protein assay; summary of the method: as §1
[5] = target: T1, Thioredoxin reductase; assay: Inhibitory concentration for Km'; format: protein assay; summary of the method: as §1
[6] = target: Glutathione reductase, mitochondrial (Homo sapiens) (UniProt P00390); assay: Percent GR activity after exposure to 10 uM for 67 hr
Summary of the method: (§2)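 NCH37 glioblastoma cells in RPMI 1640 with 10% FCS at 37 °C, 5% CO2, given compound once or as doses at 0, 24 and 48 h. Sampled at 30, 90, 270 min or 67 h. Intact cells washed in PBS and sonicated; cleared lysate assayed. TrxR used 100 μM E. coli thioredoxin, with NADPH oxidase background subtracted. GR used the GSSG/NADPH A340 assay. mU/10^6 cells given as % of untreated controls, mean of three experiments.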

[7] = target: Glutathione reductase, mitochondrial (Homo sapiens) (UniProt P00390); assay: Percent GR activity after exposure to 1 uM for 270 min; summary of the method: as §2
[8] = target: Glutathione reductase, mitochondrial (Homo sapiens) (UniProt P00390); assay: Percent GR activity after exposure to 1 uM for 30 min; summary of the method: as §2
[9] = target: Glutathione reductase, mitochondrial (Homo sapiens) (UniProt P00390); assay: Percent GR activity after exposure to 1 uM for 67 hr; summary of the method: as §2
[10] = target: Glutathione reductase, mitochondrial (Homo sapiens) (UniProt P00390); assay: Percent GR activity after exposure to 1 uM for 90 min; summary of the method: as §2
[11] = target: Glutathione reductase, mitochondrial (Homo sapiens) (UniProt P00390); assay: Percent GR activity after exposure to 3x1 uM concentration at regular intervals of 0,24,48 hours for the period of 67 hours; summary of the method: as §2
[12] = target: Glutathione reductase, mitochondrial (Homo sapiens) (UniProt P00390); assay: Percent GR activity after exposure to 3x10 uM concentration at regular intervals of 0,24,48 hours for the period of 67 hours; summary of the method: as §2
[13] = target: Glutathione reductase, mitochondrial (Homo sapiens) (UniProt P00390); assay: Percent GR activity after exposure to 3x5 uM concentration at regular intervals of 0,24,48 hours for the period of 67 hours; summary of the method: as §2
[14] = target: Glutathione reductase, mitochondrial (Homo sapiens) (UniProt P00390); assay: Percent GR activity after exposure to 5 uM for 67 hr; summary of the method: as §2
[15] = target: T1, Thioredoxin reductase; assay: Percent TrxR activity after exposure to 3x1 uM concentration at regular intervals of 0,24,48 hours for the period of 67 hours; format: functional; summary of the method: as §2
[16] = target: T1, Thioredoxin reductase; assay: Percent TrxR activity after exposure to 3x10 uM concentration at regular intervals of 0,24,48 hours for the period of 67 hours; format: functional; summary of the method: as §2
[17] = target: T1, Thioredoxin reductase; assay: Percent TrxR activity after exposure to 3x5 uM concentration at regular intervals of 0,24,48 hours for the period of 67 hours; format: functional; summary of the method: as §2
[18] = target: T1, Thioredoxin reductase; assay: Percent TrxR activity after exposure to 5 uM for 30 mins; format: functional; summary of the method: as §2
[19] = target: T1, Thioredoxin reductase; assay: Percent TrxR activity after exposure to 5 uM for 67 hr; format: functional; summary of the method: as §2
[20] = target: T1, Thioredoxin reductase; assay: Percent TrxR activity after exposure to 10 uM for 67 hrs; format: functional; summary of the method: as §2
[21] = target: T1, Thioredoxin reductase; assay: Percent TrxR activity after exposure to 1 uM for 270 mins; format: functional; summary of the method: as §2
[22] = target: T1, Thioredoxin reductase; assay: Percent TrxR activity after exposure to 1 uM for 67h; format: functional; summary of the method: as §2
[23] = target: T1, Thioredoxin reductase; assay: Percent TrxR activity after exposure to 1 uM for 90 mins; format: functional; summary of the method: as §2
[24] = target: T1, Thioredoxin reductase; assay: Percent TrxR activity after exposure to 1 uM for 30 mins; format: functional; summary of the method: as §2
[25] = tested on: HNO 97 cell line; assay: 50% Growth inhibition on HNO97 head and neck squamous carcinoma cell lines; format: functional, cell-based
Summary of the method: (§3)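 BrdU incorporation proliferation assay. 7×10^3 cells/well in RPMI 1640 with 10% FCS, 8 replicas. Compound added 24 h after seeding at 1, 5, 10 or 20 μM, either once or three times at 24 h intervals; 67 h total incubation. BrdU (100 μM final) added 48 h after first addition. Absorbance expressed relative to untreated controls (100%). IC50 ± SD from ≥2 independent experiments.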

[26] = tested on: HNO199 cell line; assay: 50% Growth inhibition on HNO199 head and neck squamous carcinoma cell lines; format: functional, cell-based; summary of the method: as §3
[27] = tested on: NCH89; assay: 50% Growth inhibition on NCH89 glioma cell lines; format: functional, cell-based; summary of the method: as §3
[28] = tested on: NCH37; assay: 50% Growth inhibition on NCH37 glioma cell lines
[29] = tested on: NCH82; assay: 50% Growth inhibition on NCH82 glioma cell lines

T1 sequence (Q86VQ6 whole entry, looked up, chain 1 of 3): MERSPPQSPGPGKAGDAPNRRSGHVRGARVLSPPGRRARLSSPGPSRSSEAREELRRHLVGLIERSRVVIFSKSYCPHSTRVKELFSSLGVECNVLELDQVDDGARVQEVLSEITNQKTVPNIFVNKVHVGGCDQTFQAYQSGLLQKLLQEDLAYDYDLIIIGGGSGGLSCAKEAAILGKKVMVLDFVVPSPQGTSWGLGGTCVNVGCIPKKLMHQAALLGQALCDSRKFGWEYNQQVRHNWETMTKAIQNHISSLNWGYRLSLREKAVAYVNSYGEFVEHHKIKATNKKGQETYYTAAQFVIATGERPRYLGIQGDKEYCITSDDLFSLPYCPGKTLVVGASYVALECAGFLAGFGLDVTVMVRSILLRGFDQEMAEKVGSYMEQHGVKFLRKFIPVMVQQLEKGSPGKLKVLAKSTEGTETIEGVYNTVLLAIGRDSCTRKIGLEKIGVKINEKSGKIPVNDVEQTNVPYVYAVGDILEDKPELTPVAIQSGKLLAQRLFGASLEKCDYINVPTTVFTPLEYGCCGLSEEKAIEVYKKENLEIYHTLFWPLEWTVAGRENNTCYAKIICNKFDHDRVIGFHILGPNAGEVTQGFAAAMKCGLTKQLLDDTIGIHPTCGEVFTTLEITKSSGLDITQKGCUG
T1 sequence (Q9NNW7 whole entry, looked up, chain 2 of 3): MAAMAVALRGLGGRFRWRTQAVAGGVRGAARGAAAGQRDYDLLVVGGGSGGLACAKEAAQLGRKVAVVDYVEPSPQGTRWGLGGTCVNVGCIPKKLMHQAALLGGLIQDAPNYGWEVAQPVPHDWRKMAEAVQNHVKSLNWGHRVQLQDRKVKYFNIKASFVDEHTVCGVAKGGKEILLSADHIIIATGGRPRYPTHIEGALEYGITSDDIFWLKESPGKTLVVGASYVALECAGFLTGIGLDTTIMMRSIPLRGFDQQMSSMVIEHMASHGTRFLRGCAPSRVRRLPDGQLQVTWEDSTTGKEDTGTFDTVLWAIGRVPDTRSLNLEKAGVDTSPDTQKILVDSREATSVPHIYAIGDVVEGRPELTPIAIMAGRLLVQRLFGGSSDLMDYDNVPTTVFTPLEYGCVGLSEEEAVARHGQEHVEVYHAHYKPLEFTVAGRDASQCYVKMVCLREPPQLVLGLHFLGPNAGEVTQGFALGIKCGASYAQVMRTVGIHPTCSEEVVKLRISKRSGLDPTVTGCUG
T1 sequence (Q16881 whole entry, looked up, chain 3 of 3): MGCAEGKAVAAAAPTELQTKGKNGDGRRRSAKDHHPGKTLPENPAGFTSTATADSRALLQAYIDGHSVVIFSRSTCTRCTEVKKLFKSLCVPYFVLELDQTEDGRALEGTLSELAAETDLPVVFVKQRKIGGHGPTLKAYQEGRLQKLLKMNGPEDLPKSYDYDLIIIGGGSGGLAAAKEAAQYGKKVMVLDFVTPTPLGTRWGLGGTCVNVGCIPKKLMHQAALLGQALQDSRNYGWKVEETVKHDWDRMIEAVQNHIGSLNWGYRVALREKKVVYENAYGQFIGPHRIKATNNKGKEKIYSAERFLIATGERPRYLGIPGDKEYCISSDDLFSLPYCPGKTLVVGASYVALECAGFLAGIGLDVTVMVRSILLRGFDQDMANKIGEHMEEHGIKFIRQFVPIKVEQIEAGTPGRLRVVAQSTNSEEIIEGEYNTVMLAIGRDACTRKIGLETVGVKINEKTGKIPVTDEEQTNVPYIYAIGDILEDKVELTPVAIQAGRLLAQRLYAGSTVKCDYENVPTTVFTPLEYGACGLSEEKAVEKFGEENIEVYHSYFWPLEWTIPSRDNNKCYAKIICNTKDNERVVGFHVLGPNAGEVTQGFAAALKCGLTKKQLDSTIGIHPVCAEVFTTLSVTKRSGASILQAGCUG
Chain of Glutathione reductase, mitochondrial (Homo sapiens) (P00390 whole entry): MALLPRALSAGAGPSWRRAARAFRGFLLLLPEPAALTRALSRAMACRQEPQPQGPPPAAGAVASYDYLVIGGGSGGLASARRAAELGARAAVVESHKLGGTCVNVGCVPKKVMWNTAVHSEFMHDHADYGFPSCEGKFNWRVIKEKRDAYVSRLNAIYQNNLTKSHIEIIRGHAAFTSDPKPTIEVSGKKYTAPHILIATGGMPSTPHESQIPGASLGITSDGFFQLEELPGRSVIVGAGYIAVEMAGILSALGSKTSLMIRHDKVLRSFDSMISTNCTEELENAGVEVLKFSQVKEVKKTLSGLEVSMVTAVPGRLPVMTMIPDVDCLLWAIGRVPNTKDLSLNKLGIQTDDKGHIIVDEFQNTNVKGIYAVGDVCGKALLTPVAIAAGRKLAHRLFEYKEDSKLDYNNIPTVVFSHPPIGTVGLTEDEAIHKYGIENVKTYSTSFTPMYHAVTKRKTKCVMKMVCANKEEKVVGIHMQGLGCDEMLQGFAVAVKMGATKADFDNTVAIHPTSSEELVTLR

Substance | IC50 [1] [nM] | Ki [2] [nM] | inhibition [3] [%] | Km' [4] [µM] | [I] for Km' [5] [µM] | other results
2-Mercaptoimidazole Bis[(4'-chloro-2,2':6',2''-terpyridine)platinum (II)] Trinitrate [listing 1 of 2 here] | 3 | 11 |  |  |  | 
4-Mercaptoethanol-(2,2':6',2''-terpyridine)platinum (II) Nitrate [listing 1 of 2 here] |  |  | 7 | 399 | 1 | 
4-Mercaptoethanol-(2,2':6',4'-chloro,2''-terpyridine)platinum (II) Nitrate [listing 1 of 2 here] |  |  | 55 | 4740 | 1 | 
4-Mercaptopyridine (4'-chloro-2,2':6',2''-terpyridine)platinum (II) Nitrate [listing 1 of 2 here] |  |  | 90 | 1060 | 0.05 | Activity [6]: 260%; Activity [7]: 110%; Activity [8]: 90%; Activity [9]: 220%; Activity [10]: 90%; Activity [11]: 180%; Activity [12]: 180%; Activity [13]: 220%; Activity [14]: 200%; Activity [15]: 110%; Activity [16]: 5%; Activity [17]: 60%; Activity [18]: 30%; Activity [19]: 130%; Activity [20]: 80%; Activity [21]: 90%; Activity [22]: 160%; Activity [23]: 50%; Activity [24]: 50%
2-Mercaptopyrimidine (4'-chloro-2,2':6',2''-terpyridine)platinum (II) Nitrate [listing 1 of 2 here] | 7 | 17 |  |  |  | 
2-Mercaptopyrimidine (4'-chloro-2,2':6',2''-terpyridine)platinum (II) Nitrate [listing 2 of 2 here] |  |  | 66 | 715 | 0.1 | 
4-Mercaptopyridine (4'-chloro-2,2':6',2''-terpyridine)platinum (II) Nitrate [listing 2 of 2 here] | 4 | 5 |  |  |  | IC50 [25]: 5500 nM; IC50 [26]: 9200 nM; IC50 [27]: 2500 nM; IC50 [28]: 10500 nM; IC50 [29]: 7400 nM
4-Mercaptoethanol-(2,2':6',2''-terpyridine)platinum (II) Nitrate [listing 2 of 2 here] | 35 | 348 |  |  |  | 
2-Mercaptopyridine (4'-chloro-2,2':6',2''-terpyridine)platinum (II) Nitrate [listing 1 of 2 here] | 6 | 7 |  |  |  | 
2-Mercaptopyridine (4'-chloro-2,2':6',2''-terpyridine)platinum (II) Nitrate [listing 2 of 2 here] |  |  | 47 | 247 | 0.01 | 
4-Mercaptoethanol-(2,2':6',4'-chloro,2''-terpyridine)platinum (II) Nitrate [listing 2 of 2 here] | 30 | 22 |  |  |  | 
2-Mercaptoimidazole Bis[(4'-chloro-2,2':6',2''-terpyridine)platinum (II)] Trinitrate [listing 2 of 2 here] |  |  | 20 | 1010 | 0.1 | 
